According to article PMC2834294 (Chemistry & biology, 2010):

Columns and labels:
danio rerio TRPN1 = danio rerio TRPN1 (Danio rerio, UniProt Q7T1G6); format: cell-based
Procedure, shortened: (§1)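 HEK293 lines stably expressed YFP-fused human TRPML3 or zebrafish TRPN1 (G418 0.8 mg/ml, twice subcloned) and were plated at 1,500 cells/well for 23 h at 37 °C. After Fluo-8 loading (1 h 37 °C, 30 min RT), a 5 s basal read and 120 s post-addition read were taken. Max/basal ratios were normalized to DMSO and carbachol (87 µM).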

TRPML3 [1] = target: T1, TRPML3 (Homo sapiens, UniProt Q8TDD5); format: cell-based; details: HEK293, read-out: Max % Activation (TRPML3)
T1 sequence (Q8TDD5 1-553): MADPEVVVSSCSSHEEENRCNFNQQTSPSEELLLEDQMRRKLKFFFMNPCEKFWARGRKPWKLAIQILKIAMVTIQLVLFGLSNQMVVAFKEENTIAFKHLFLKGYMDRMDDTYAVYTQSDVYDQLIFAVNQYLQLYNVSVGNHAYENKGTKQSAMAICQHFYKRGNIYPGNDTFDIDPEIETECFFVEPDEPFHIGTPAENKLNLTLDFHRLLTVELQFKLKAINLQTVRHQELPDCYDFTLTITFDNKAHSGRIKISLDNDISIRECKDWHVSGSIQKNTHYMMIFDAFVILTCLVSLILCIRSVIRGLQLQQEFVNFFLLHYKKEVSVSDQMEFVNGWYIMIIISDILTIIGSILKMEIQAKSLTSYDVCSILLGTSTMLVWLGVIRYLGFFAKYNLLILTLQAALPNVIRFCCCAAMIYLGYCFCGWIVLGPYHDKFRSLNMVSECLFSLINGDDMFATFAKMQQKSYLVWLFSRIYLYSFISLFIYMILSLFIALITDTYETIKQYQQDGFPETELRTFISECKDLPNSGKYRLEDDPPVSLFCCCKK
Procedure, shortened: as §1

TRPML1(NC) = TRPML1(NC) (Homo sapiens, UniProt Q9GZU1); experiment: Fura-2 calcium imaging, HEK293 cells expressing TRPML1; format: cell-based; details: 10 µM, plasma membrane-localized TRPML1 variant
Procedure, shortened: (§2)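 HEK293 cells were transiently transfected (Genejammer) with the human channel construct or YFP control and measured 24 h later. Cells on glass coverslips were loaded with 4 µM fura-2-AM in bath solution (mM: 138 NaCl, 6 KCl, 2 MgCl2, 2 CaCl2, 10 HEPES, 5.5 D-glucose; pH 7.4). Compounds were applied at 10 µM and the F340/F380 ratio recorded. Values are mean ± SEM, n≥3.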

[2] = tested on: primary human epidermal melanocytes; experiment: Calcium imaging in primary human epidermal melanocytes; format: cell-based; details: concentrations up-to 100 µM; SN-2 at 30 µM and 100 µM
Procedure, shortened: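 Primary neonatal human epidermal melanocytes were cultured in medium 254 with HMGS at 37 °C and 5% CO2. Intracellular Ca2+ was imaged after applying compounds at 100 µM, with one compound also at 30 µM. Data are mean ± SEM from more than 3 independent experiments of 20–30 cells each.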

TRPML3 [3] = format: cell-based
Procedure, shortened: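 Whole-cell recordings used HEK293 cells expressing TRPML3 with 100% series-resistance compensation. Pipette solution (mM): 140 CsCl, 10 HEPES, 3 ATP-Na, 1 BAPTA, 2 MgCl2; pH 7.2. Compound at 10 µM was perfused in endolymph-like solution (mM: 2 NaCl, 150 KCl, 0.25 CaCl2, 10 HEPES, 10 glucose; pH 7.4) or in standard bath. Inward current at −80 mV was normalized to capacitance.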

TRPML3 [4] = target: T1, TRPML3; experiment: Excised; format: cell-based
[5] = tested on: melanocytes expressing dynamin; experiment: Calcium imaging, melanocytes transfected with wild type dynamin; format: cell-based, human; details: 30 µM
Procedure, shortened: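 Human epidermal melanocytes (medium 254 plus HMGS) were transfected with wild-type dynamin, DynK44A or YFP control. Intracellular Ca2+ was imaged after applying compounds at 30 µM each. Data are mean ± SEM from at least 3 independent experiments of 20–30 cells each.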

TRPML3 [6] = target: T1, TRPML3; experiment: Whole-cell patch-clamp with intracellular application; format: cell-based
cochlear hair cells = experiment: Recording from acutely isolated cochlear hair cells; format: cell-based, rat; details: up-to 100 µM; in SBS, SN-2 also in ELS
TRPML3 [7] = target: T1, TRPML3; experiment: Whole-cell patch-clamp, HEK293 cells transiently transfected with TRPML3; format: cell-based
Procedure, shortened: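 Whole-cell patch clamp was done on HEK293 cells 24 h after transient transfection with human TRPML3 or YFP; constitutively active TRPML3(A419P) cells served as positive control. Bath solution (mM): 138 NaCl, 5.4 KCl, 2 MgCl2, 2 CaCl2, 10 HEPES, 10 d-glucose; pH 7.4. Pipette solution (mM): 140 CsCl, 10 HEPES, 3 ATP-Na, 1 BAPTA, 2 MgCl2; pH 7.2. Compounds at 10 µM were perfused. Capacitance-normalized current at −80 mV is reported as mean ± SEM, n≥3.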

TRPML3 [8] = target: T1, TRPML3; experiment: Fura-2 calcium imaging, HEK293 cells transiently expressing TRPML3; format: cell-based
Procedure, shortened: as §2

[9] = tested on: TRPM2, TRPV2, TRPC3, TRPN1, TRPA1; experiment: Fura-2 calcium imaging selectivity, HEK293 cells expressing other TRP channels; format: cell-based
Procedure, shortened: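 HEK293 cells were transiently transfected (Genejammer) with expression vectors for each TRP channel and measured 24 h later. Cells on coverslips were loaded with 4 μM fura-2-AM in bath solution (mM: 138 NaCl, 6 KCl, 2 MgCl₂, 2 CaCl₂, 10 HEPES, 5.5 D-glucose, pH 7.4). [Ca²⁺]i increases to 10 µM test compound were imaged on a monochromator-based system.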

Chain of danio rerio TRPN1 (Q7T1G6 1-1614): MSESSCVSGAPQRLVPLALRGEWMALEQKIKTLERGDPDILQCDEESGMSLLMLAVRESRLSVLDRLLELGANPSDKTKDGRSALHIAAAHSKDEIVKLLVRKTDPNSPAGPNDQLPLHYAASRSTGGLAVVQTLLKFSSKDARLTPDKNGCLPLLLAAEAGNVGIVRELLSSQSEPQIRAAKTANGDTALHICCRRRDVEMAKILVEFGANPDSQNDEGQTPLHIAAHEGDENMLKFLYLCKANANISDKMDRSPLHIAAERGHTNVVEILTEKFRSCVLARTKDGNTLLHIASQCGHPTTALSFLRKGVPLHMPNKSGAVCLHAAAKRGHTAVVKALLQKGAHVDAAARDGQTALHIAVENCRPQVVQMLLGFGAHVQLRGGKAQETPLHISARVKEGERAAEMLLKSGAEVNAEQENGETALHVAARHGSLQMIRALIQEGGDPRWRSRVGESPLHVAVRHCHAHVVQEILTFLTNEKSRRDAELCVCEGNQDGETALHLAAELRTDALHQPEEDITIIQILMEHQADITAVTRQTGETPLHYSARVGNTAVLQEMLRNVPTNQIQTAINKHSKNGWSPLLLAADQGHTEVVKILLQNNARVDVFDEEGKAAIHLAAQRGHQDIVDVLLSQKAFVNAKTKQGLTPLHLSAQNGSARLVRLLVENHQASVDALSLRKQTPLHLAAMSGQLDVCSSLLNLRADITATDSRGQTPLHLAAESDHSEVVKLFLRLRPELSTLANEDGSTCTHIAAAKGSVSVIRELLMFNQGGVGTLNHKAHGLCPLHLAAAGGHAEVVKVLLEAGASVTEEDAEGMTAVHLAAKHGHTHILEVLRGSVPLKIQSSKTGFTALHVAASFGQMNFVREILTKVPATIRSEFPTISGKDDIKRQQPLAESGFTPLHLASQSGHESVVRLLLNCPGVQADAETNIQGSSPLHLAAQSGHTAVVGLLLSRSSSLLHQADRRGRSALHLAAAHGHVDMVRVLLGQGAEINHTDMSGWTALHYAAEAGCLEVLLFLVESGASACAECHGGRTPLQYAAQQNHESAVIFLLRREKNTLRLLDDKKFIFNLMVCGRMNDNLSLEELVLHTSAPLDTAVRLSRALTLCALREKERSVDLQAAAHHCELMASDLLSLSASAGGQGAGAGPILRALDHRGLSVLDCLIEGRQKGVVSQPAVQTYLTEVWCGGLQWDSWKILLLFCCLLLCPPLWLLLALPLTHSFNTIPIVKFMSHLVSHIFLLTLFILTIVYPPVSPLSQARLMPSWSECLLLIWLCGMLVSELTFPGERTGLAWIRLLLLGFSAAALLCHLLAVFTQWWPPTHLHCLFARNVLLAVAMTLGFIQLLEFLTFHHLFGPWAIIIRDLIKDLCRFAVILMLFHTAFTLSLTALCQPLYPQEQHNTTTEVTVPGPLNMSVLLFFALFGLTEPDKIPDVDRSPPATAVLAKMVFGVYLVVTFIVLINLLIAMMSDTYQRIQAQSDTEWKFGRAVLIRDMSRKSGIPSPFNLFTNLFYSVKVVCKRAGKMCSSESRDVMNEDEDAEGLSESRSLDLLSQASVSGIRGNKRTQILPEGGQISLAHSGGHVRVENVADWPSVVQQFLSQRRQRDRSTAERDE
Chain of TRPML1(NC) (Q9GZU1 17-572 limits assumed): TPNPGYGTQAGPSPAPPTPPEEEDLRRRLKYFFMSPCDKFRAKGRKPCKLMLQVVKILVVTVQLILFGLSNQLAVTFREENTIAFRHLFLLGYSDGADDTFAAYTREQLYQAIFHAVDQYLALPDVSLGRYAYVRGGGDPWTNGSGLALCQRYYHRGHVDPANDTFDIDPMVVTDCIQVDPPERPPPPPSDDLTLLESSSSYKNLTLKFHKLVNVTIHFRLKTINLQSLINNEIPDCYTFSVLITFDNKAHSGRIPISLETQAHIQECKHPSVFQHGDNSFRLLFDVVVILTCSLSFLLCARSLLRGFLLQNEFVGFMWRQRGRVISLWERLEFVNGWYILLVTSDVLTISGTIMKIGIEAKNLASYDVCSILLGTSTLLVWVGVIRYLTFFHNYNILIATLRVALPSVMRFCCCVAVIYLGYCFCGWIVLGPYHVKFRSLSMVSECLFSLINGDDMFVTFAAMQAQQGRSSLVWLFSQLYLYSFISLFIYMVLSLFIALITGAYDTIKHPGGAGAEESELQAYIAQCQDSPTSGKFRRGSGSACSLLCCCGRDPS

SMILES: Cc1cc(C)c(C2=NOC3C4CCC(C4)C23)c(C)c1 (stereo not drawn) [SN-2, 5-mesityl-3-oxa-4-azatricyclo[5.2.1.0∼2,6∼]dec-4-ene]
- EC50 (danio rerio TRPN1): > 29.9 µM
- Emax (danio rerio TRPN1; HEK293, read-out: Max % Activation (Control)): 3 ± 1%
- Emax (TRPML3 [1]): 149 ± 11%
- activation of mutant TRPML1(NC) isoform (TRPML1(NC)): did not show any activity
- [Ca2+]i response in primary human epidermal melanocytes [2]: elicited a stronger response
- increase in current densities, compound + ELS vs ELS alone or compound in SBS (TRPML3 [3]; 10 µM compound, ELS 2 mM Na+, 150 mM K+): ≤ 10 fold
- average current densities, compound + ELS (TRPML3 [3]; 10 µM, at −80 mV): up to 3 nA/pF
- conductance of TRPML3 channels (TRPML3 [4]; activated with 10 µM SN-2, at −80 mV, estimate): approximately 10 pS
- TRPML3 activity in excised patches (TRPML3 [4]; patches held at −80 mV): markedly increased TRPML3 activity
- response in melanocytes expressing wild type dynamin [5]: reduction of the response
- cell membrane permeability (TRPML3 [6]; inferred from intracellular infusion experiment): not cell permeant
- response to intracellular application (infusion) (TRPML3 [6]; whole-cell, −80 mV): did not elicit a response when infused into the cells
- TRPML3 channel activity in cochlear hair cells (cochlear hair cells): Neither compound at concentrations of up-to 100 µM, with or without endolymph-like extracellular solution, elicited TRPML3 channel activity
- nA/pF (-80 mV) (TRPML3) (TRPML3 [7]; current density at −80 mV, 10 µM in standard bath solution, mean ±SEM (n≥3)): −0.30 ±0.07 nA/pF
- average current density relative to constitutively active TRPML3 A419P (TRPML3 [7]; whole-cell, −80 mV): comparable to average current densities obtained from cells expressing the constitutively active varitint-waddler mutant isoform A419P
- ⊗F340/F380 (TRPML3) (TRPML3 [8]; 10 µM compound, mean ±SEM (n≥3)): 1.08 ±0.05
- kinetics of intracellular calcium increase (TRPML3 [8]; TRPML3-transfected HEK293 cells): much more rapid increase than the other compounds
- activation of other TRP channels tested [9]: did not show any activity on other TRP channels
